Assay results taken from ChEMBL document CHEMBL4513216, “Probing the Open Global Health Chemical Diversity Library for Multistage-Active Starting Points for Next-Generation Antimalarials” (ACS Infect Dis, 2020).

assay: Toxicity liver stage against HepG2, at 10uM; type: cell-based; parameters: test concentration 10 uM, cell line HepG2-A16-CD81EGFP; conditions: human, HepG2-A16-CD81EGFP cells; read-out: INHIBITION
Method in brief: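 Uninfected HepG2-A16-CD81EGFP cells, 3 × 10^3 per well, 1536-well, plated on prespotted compound at 10 μM final, parasite-free screening media added to match infected plates; puromycin 10 μM positive, DMSO 0.5% negative; run in parallel with 48 h PbLuc assay at 37 °C, 5% CO2; viability by CellTiter-Glo luminescence, normalized to controls.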

| SMILES | cytotoxicity at 10 µM [%] |
| --- | --- |
| CS(=O)(=O)N1CC2(CCCN(C3COC3)C2)Cc2ccccc21 (stereo not drawn) | 5.15 |
| CCc1nc(C2CCCN(C(=O)NCCOC)C2)no1 (stereo not drawn) | -0.775 |
| CO[C@H]1CC[C@H]2[C@H]1OCCN2C(=O)c1nn(C)c2ccccc12 | 5.33 |
| O=C(NC1CCS(=O)(=O)C1)c1sccc1OC(F)F (stereo not drawn) | -0.699 |
| Cc1cccc(CNCC2(O)CCCN(CC3CCCCC3)C2=O)n1 (stereo not drawn) | -10.5 |
| Cn1c(N)nnc1SC1CCCN(c2ccccc2F)C1=O (stereo not drawn) | -7.29 |
| CN(C)c1ncc2c(n1)CCCC2NC(=O)C1CC1 (stereo not drawn) | 4.07 |
| Cc1noc(CN(C)CC(c2cccs2)N2CCOCC2)n1 (stereo not drawn) | -0.524 |
| Cc1cnn(C2CN(Cc3noc(-c4ccccc4)n3)C2)c1 | -1.52 |
| CC(C)N(C)Cc1cc(=O)n2c(n1)CN(S(=O)(=O)C1CC1)CCC2 | 0.819 |
| Cc1nc(-c2nnc[nH]2)sc1C(=O)N1CCCC1c1cccs1 (stereo not drawn) | 11.1 |
| O=C1CN(C(=O)c2cc(Cl)ccc2F)c2ccccc2N1 | 79.6 |
| CCOC(=O)N1CCN(CC(=O)Nc2nnc(C)s2)CC1 | 1.31 |
| O=C(NCCc1cccs1)N1CCC[C@H]1CO | 10.3 |
| Cc1nn(C)c2ncc(CN3CCCCCC3)cc12 | 0.106 |
| O=C(NC1CCCc2nc(N3CCOCC3)ncc21)C1CCCCC1 (stereo not drawn) | -19.9 |
| CCc1ccc(CN2Cc3nccn3CC(CN3CCOCC3)C2)o1 (stereo not drawn) | -87.9 |
| O=C(NCCc1ccccc1)N1CCCCC1C1OCCO1 (stereo not drawn) | -45.2 |
| CN(C)c1cc(C(=O)N2CCCC(n3cccn3)C2)ccn1 (stereo not drawn) | -0.781 |
| CCN(CC)c1ccc2ccc(C(=O)N3CCCCO3)cn12 | 5.33 |
| c1cc(CN2CCC(c3ccncc3)CC2)cc(Cn2cccn2)c1 | -10.1 |
| CS(=O)(=O)N1CCO[C@@H]2CN(C(=O)Cc3cccs3)CC[C@@H]2C1 | -108 |
| CC(C)NC(=O)O[C@H]1COCCN(c2nc3ccccc3s2)C1 | -1.27 |

| SMILES | cytotoxicity at 10 µM [%] |
| --- | --- |
| COCCn1ccc2c(C(=O)Nc3nc4c(s3)CCC4)cccc21 | 1.82 |
| CC1CCCCN1c1nc2c(c(=O)[nH]1)CCN(Cc1ccccc1F)C2 (stereo not drawn) | -4.39 |
| COC(=O)C(c1cc(F)ccc1F)N(C)C(=O)c1ccccn1 (stereo not drawn) | -2.72 |
| CC1c2ccc(F)cc2CCN1C(=O)c1[nH]c(=O)[nH]c(=O)c1N (stereo not drawn) | -5.22 |
| CC1NC(=O)COC12CCN(C(=O)Cc1ccsc1)CC2 (stereo not drawn) | -5.73 |
| CC(C(=O)NCCN1CCCCCC1)n1cncn1 (stereo not drawn) | -1.4 |
| CN(Cc1c(F)cccc1Cl)C(=O)Nc1cnn(CC(N)=O)c1 | -6.39 |
| O=C(NC[C@H]1OC[C@@H](NC2COC2)[C@@H]1O)Nc1ccccc1 | 4.43 |
| CC(=O)c1ccc(OCC(=O)c2cccn2C)cc1 | 27.6 |
| COc1c(Br)c(C(=O)NC2CC2)nn1C | 3.18 |
| NCC1[C@H]2CN(Cc3ccccc3)C[C@@H]12 (stereo partly drawn) | 4.78 |
| CSCCC(=O)N1CCC(c2nnc(CN(C)CCO)n2C)CC1 | 0.583 |
| CCCC1(CO)CCCN(Cc2ncccn2)C1 (stereo not drawn) | -1.89 |
| Cc1cc(=O)[nH]c(-n2nc(C)c(CCC(=O)NCc3ccco3)c2C)n1 | -5.33 |
| CNC(=O)[C@@H]1CC[C@@H]2[C@@H](CCN2Cc2ccccc2F)O1 | 8.1 |
| Cc1ccc(N2CCCC(N(C)Cc3ccccn3)C2)nn1 (stereo not drawn) | -4.01 |
| Cc1nc(CC(=O)NS(=O)(=O)c2cccc3cnccc23)cs1 | 5.75 |
| Cc1cnc(N2CCN3C[C@H](OCc4cccc(C)n4)C[C@H]3C2)nc1 | -1.25 |
| O=C(c1cc(=O)n(-c2ccccc2)[nH]1)N1CCOCC(O)C1 (stereo not drawn) | -0.205 |
| Fc1cnc(N2C[C@H]3CCC[C@@]3(COc3ccccn3)C2)nc1 | 15.6 |
| CCC(C)(C)n1nnnc1C(c1cccs1)N1CCCCC1 (stereo not drawn) | 2.09 |
| COC(=O)CN(C(=O)c1ccc(-n2ccnc2)cc1)C1CC1 | -5 |
| O=C(NCc1ccc2c(c1)OCCO2)N1CCC(CO)CC1 | -4.62 |

| SMILES | cytotoxicity at 10 µM [%] |
| --- | --- |
| CCc1nnc2n1CCN(CC(=O)Nc1sccc1C#N)C2 | -7.67 |
| Cc1ccc(C(CNCc2c[nH]nc2C)N(C)C)cc1 (stereo not drawn) | 8.42 |
| CC(C)OCc1ncn2c1CN(Cc1nccs1)CCC2 | -83.6 |
| Cc1cc(C(=O)NCC(O)c2ccc(Cl)s2)c(C)o1 (stereo not drawn) | -6.82 |
| c1cnc(Nc2cc(CCC3CCCNC3)ccn2)cn1 (stereo not drawn) | -7.58 |
| CC(C(=O)NCC1CCCCC1)S(=O)(=O)Cc1csc(-c2cccs2)n1 (stereo not drawn) | -9.44 |
| CN(C)C(=O)CN1C(=O)[C@@H]2CC[C@H]1CN(Cc1ccccc1C#N)C2 | 1.22 |
| CN(C)C(C(=O)N1Cc2ccccc2C1)c1ccccc1F (stereo not drawn) | -1.91 |
| CCc1cc(N2CCC(Nc3ccc(Cl)cn3)CC2)ncn1 | 49.1 |
| Cc1cc(C)c(S(N)(=O)=O)cc1C(=O)NCCN1CCC(C)CC1 | -0.77 |
| OC1(CNCc2ccc(F)c(C(F)(F)F)c2)CCOC1 (stereo not drawn) | 9.21 |
| CCC(C)NC(=O)N1CCCn2cnc(CO)c2C1 (stereo not drawn) | -9.35 |
| CC1CN(C(=O)CCc2cc(Br)cs2)CCO1 (stereo not drawn) | -8.48 |
| Cc1ccc2c(c1)CCC2NCc1c(C)nn(C)c1N1CCOCC1 (stereo not drawn) | -8.03 |
| Cc1csc(CCNC(=O)N2CCC(n3cccc3)CC2)n1 | 3.98 |
| Cc1csc(C2CCCCN2C(=O)CCCn2cccn2)n1 (stereo not drawn) | -0.89 |
| CS(=O)(=O)c1nccn1Cc1ccc(OC(F)F)cc1 | -0.627 |
| CC(=O)N1CCN(Cc2ccc(F)c(C(F)(F)F)c2)CC(O)C1 (stereo not drawn) | -6.87 |
| O=C(NCCc1noc(-c2ccccn2)n1)NCC1CCCC1 | 0.321 |
| COc1ccc(-c2nnc(C(C)N3CCC4(CC3)OCCO4)o2)cc1 (stereo not drawn) | 12.5 |
| CCOc1ccc(NC(=O)NC2CCc3nc(C)nn3C2)cc1Cl (stereo not drawn) | -3.81 |
| Oc1ccc(N2CCC(Cc3ccccc3)CC2)nn1 | 45.4 |
| CCN(CCn1cccn1)C(=O)CN1C(=O)OC[C@@H]1c1ccccc1 | -12.1 |

| SMILES | cytotoxicity at 10 µM [%] |
| --- | --- |
| CC1CN(C(=O)c2ccnc(OCCN(C)C)c2)c2ccccc21 (stereo not drawn) | -0.343 |
| Cc1nc2ccc(C(=O)N3C[C@@H](O)[C@H](N4CCN(C)CC4)C3)cc2[nH]1 | -27.5 |
| CCc1ccsc1C(=O)N1CCN(C(=O)c2ccc(C)o2)CC1 | 6.98 |
| CCNc1nc2cn(-c3ccc(CC)cc3)c(=O)c-2c[nH]1 | -3.31 |
| CCCc1ccc(S(=O)(=O)NC2(CC(N)=O)CCC2)cc1 | 17.9 |
| c1csc(CN2CCCn3cnc(CN4CCCC4)c3C2)c1 | -72.7 |
| CCc1ccc(C2COCCN2C(=O)Nc2cc(C)on2)o1 (stereo not drawn) | -4.31 |
| CC(C)Oc1cc(N2CCC(N3CCC(O)CC3)CC2)nc(N)n1 | -12.2 |
| CCc1ncc(CN2CCN(CCOC)CC2)cn1 | -21.7 |
| Cc1noc(C)c1CN1CCCC(CN(C(=O)OC(C)(C)C)C(C)C)C1 (stereo not drawn) | 2.42 |
| CC(C)Oc1cccc(-c2nc3c([nH]2)CCCNC3=O)c1 | 27.3 |
| CC(C)c1noc(C(C)N2CCN(Cc3ccccc3C#N)CC2)n1 (stereo not drawn) | -8.13 |
| Cc1ccccc1OCC1CCCN(c2cc(N)nc(N)n2)C1 (stereo not drawn) | 29 |
| Cc1ncc2c(n1)CN(Cc1ncc(C(C)(C)C)o1)CC2 | 0.96 |
| Cc1nc(C)n(CCC(=O)NCC2CCCOC2)n1 (stereo not drawn) | 4.3 |
| COc1c(C)cnc(CN2CCCC2c2noc(C3CC3)n2)c1C (stereo not drawn) | -0.0422 |
| CC(C)CCN1CCN(CC(=O)Nc2ccc3nsnc3c2)CC1 | -0.216 |
| CN(Cc1nc(CC2CC2)no1)CC1Cc2ccccc2O1 (stereo not drawn) | -2.53 |
| Cc1ccc(-c2nccn2-c2ccc(OC3CCN(C)CC3)cc2)o1 | -10.4 |
| Cc1ccc(OCC2CCCN(C(=O)CN3CCOCC3)C2)cc1 (stereo not drawn) | -25.6 |
| CC(C)(CO)Nc1cc(-c2ccccc2)ncn1 | -7.8 |
| N#Cc1ccc(N2CCC3(CCC(=O)N3Cc3ccncc3)CC2)nc1 | -109 |
| CCC(NCc1ccccn1)c1ccccc1OCC(=O)NC (stereo not drawn) | 11.3 |

| SMILES | cytotoxicity at 10 µM [%] |
| --- | --- |
| CNc1cncc(C2CCCN2Cc2ccccn2)n1 (stereo not drawn) | 0.0241 |
| COc1c(C(=O)NCc2cnn(C)c2C)nnn1Cc1ccccc1 | -11.3 |
| O=C(Cc1csc(-c2ccoc2)n1)NCCC(=O)N1CCCCC1 | 9.13 |
| Cc1cnn(Cc2ccc(NC(=O)N3CCCC3)cc2)c1 | 1.18 |
| Cc1ccsc1[C@@H]1CCN(C(=O)CCc2nc3ccccc3[nH]2)C[C@H]1O | -1.67 |
| CCOC1CCN(C(=O)c2csc(S(N)(=O)=O)c2)CC1 | -11.4 |
| CC(C)OC[C@H]1CCC[C@]12CN(S(=O)(=O)c1cn(C)cn1)CCO2 | 5.19 |
| Cc1c(Cl)c(C(=O)NN2CCOCC2)nn1C | 7.47 |
| N#CCCCS(=O)(=O)N1CCCC1CC(=O)c1cccs1 (stereo not drawn) | -5.07 |
| O=C(NC1CCC1)[C@H]1C[C@@H]2[C@@H](C1)OCCN2CC1CC1 | -2.17 |
| Cc1cc(CSCc2ccccn2)on1 | 7.69 |
| Cc1nn(C)c(C)c1OCC(=O)NCC(O)c1ccccc1F (stereo not drawn) | 0.621 |
| Cc1oncc1C(=O)N1CCC(O)(CN2CCOCC2)C(C)(C)C1 (stereo not drawn) | -5.26 |
| NCCn1cc(C(=O)N2CCCCCC2c2ccco2)nn1 (stereo not drawn) | -4.94 |
| O[C@H]1CC[C@@H](Cc2cc(-c3ccc(F)cc3)on2)O[C@@H]1CNCC1CC1 | -6.4 |
| CC(O)CN1CCN(C(=O)Cc2ccccc2Cl)CC1 (stereo not drawn) | -9.6 |
| CC(=O)c1cccc(S(=O)(=O)N2CCC(c3noc(C)n3)CC2)c1 | 7.85 |
| Cc1nn(Cc2ccc(F)cc2)c2[nH]nc(N)c12 | 1.11 |
| CN1C[C@@H](N)C[C@H]1C(=O)N1CCC(Cc2ccc(F)cc2)CC1 | -21.2 |
| CS(=O)(=O)N1CCCC12CCCN(S(=O)(=O)c1ccc(F)cc1)C2 (stereo not drawn) | 0.442 |
| CCCn1cc(NC(=O)c2cccnc2O)ccc1=O | -13.1 |
